Values after ≈ are worked out from the molar mass of the structure shown. Active and inactive are the calls of the source. No cut-off for these calls is given here.
Experiments:
Bacillus spizizenii [1] = assay: Antibacterial activity against Bacillus subtilis ATCC 6633 at 30 ug/disk after 12 hrs by paper disk diffusion assay; assay type: functional; conditions: for zone of inhibition at 30 µg/disc: ATCC 6633, 12 h, read-out: DIZ
Method in brief: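 Test compounds dissolved in MeOH and applied to paper disks at 30 μg/disk against Bacillus subtilis. Read-out is the diameter of the zone of complete growth inhibition.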

[2] = Inhibition of Escherichia coli RNA polymerase after 1 hr by fluorescence assay
Method in brief: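 Assay uses E. coli RNA polymerase. IC50 is taken from three independent dose–response curves, each point measured in duplicate, and reported as mean ± SEM.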

Serratia marcescens = assay: Antibacterial activity against Serratia marcescens ATCC 13880 after 24 hrs by broth microdilution method; assay type: functional; conditions: ATCC 13880, 24 h
Escherichia coli = assay: Antibacterial activity against Escherichia coli ATCC 25922 after 24 hrs by broth microdilution method; assay type: functional; conditions: ATCC 25922, 24 h
Staphylococcus aureus = assay: Antibacterial activity against Staphylococcus aureus ATCC 29213 after 24 hrs by broth microdilution method; assay type: functional; conditions: ATCC 29213, 24 h
Pseudomonas aeruginosa = assay: Antibacterial activity against Pseudomonas aeruginosa ATCC 27853 after 24 hrs by broth microdilution method; assay type: functional; conditions: ATCC 27853, 24 h
Micrococcus luteus = assay: Antibacterial activity against Micrococcus luteus ATCC 9341 after 24 hrs by broth microdilution method; assay type: functional; conditions: ATCC 9341, 24 h
Candida albicans = assay: Antifungal activity against Candida albicans ATCC 10231 after 48 hrs by broth microdilution method; assay type: functional; conditions: ATCC 10231, 48 h
Enterococcus faecalis = assay: Antibacterial activity against Enterococcus faecalis ATCC 29212 after 24 hrs by broth microdilution method; assay type: functional; conditions: ATCC 29212, 24 h
Bacillus spizizenii [3] = assay: Antibacterial activity against Bacillus subtilis ATCC 6633 after 24 hrs by broth microdilution method; assay type: functional; conditions: ATCC 6633, 24 h

CCC(=O)c1c(O)cc(CCCC(=O)Nc2c3sscc-3[nH]c2=O)oc1=O
diameter of the inhibition zone (DIZ) (Bacillus spizizenii [1]): inactive

Cc1cc(O)c(C(=O)CCCCCCC(=O)O)c(=O)o1
diameter of the inhibition zone (DIZ) (Bacillus spizizenii [1]): inactive

O=C(CCCCCCCO)Nc1c2sscc-2[nH]c1=O
zone of inhibition at 30 µg/disc (Bacillus spizizenii [1]): 9 mm

Cc1cc(O)c(C(=O)CCCCCCCC(=O)N2CCCCC2)c(=O)o1
diameter of the inhibition zone (DIZ) (Bacillus spizizenii [1]): inactive

C=CCCCc1cc(O)c(C(=O)CCCCCCC(=O)Nc2c3sscc-3[nH]c2=O)c(=O)o1
zone of inhibition at 30 µg/disc (Bacillus spizizenii [1]): 10 mm

CCCC/C(C)=C/C=C(\C)C(=O)c1c(O)cc([C@H](C)CC/C=C/NC(=O)OC)oc1=O [MYXOPYRONIN B]
IC50 [2]: 24 µM

Cc1cc(O)c(C(=O)CCCCCCCC(=O)Nc2c3sscc-3[nH]c2=O)c(=O)o1
IC50 [2]: 14 µM
MIC (Serratia marcescens): ≥ 256 µg/mL
zone of inhibition at 30 µg/disc (Bacillus spizizenii [1]): 15 mm
MIC (Escherichia coli): ≥ 256 µg/mL
MIC (Staphylococcus aureus): 4 µg/mL (≈ 8.88 µM)
MIC (Pseudomonas aeruginosa): 128 µg/mL (≈ 284 µM)
MIC (Micrococcus luteus): 1 µg/mL (≈ 2.22 µM)
MIC (Candida albicans): ≥ 256 µg/mL
MIC (Enterococcus faecalis): 4 µg/mL (≈ 8.88 µM)
MIC (Bacillus spizizenii [3]): 16 µg/mL (≈ 35.5 µM)

CO[C@H]1/C=C/O[C@@]2(C)Oc3c(C)c(O)c4c(O)c(c(/C=N/N5CCN(C)CC5)c(O)c4c3C2=O)NC(=O)/C(C)=C\C=C\[C@H](C)[C@H](O)[C@@H](C)[C@@H](O)[C@@H](C)[C@H](OC(C)=O)[C@@H]1C [RIFAMPIN]
IC50 [2]: 0.08 µM
MIC (Serratia marcescens): 32 µg/mL (≈ 38.9 µM)
zone of inhibition at 30 µg/disc (Bacillus spizizenii [1]): 25 mm
MIC (Escherichia coli): 8 µg/mL (≈ 9.72 µM)
MIC (Staphylococcus aureus): 0.5 µg/mL (≈ 0.608 µM)
MIC (Pseudomonas aeruginosa): 32 µg/mL (≈ 38.9 µM)
MIC (Micrococcus luteus): ≤ 0.125 µg/mL
MIC (Candida albicans): ≥ 256 µg/mL
MIC (Enterococcus faecalis): 1 µg/mL (≈ 1.22 µM)
MIC (Bacillus spizizenii [3]): ≤ 0.125 µg/mL

CCC(=O)c1c(O)cc(C)oc1=O
diameter of the inhibition zone (DIZ) (Bacillus spizizenii [1]): inactive

C=CCCCC(=O)c1c(O)cc(C)oc1=O
zone of inhibition at 30 µg/disc (Bacillus spizizenii [1]): 9 mm

Cc1cc(O)c(C(=O)NCCCCCCC(=O)Nc2c3sscc-3[nH]c2=O)c(=O)o1
diameter of the inhibition zone (DIZ) (Bacillus spizizenii [1]): Active

Cc1cc(O)c(C(=O)NCCCCCCC(=O)O)c(=O)o1
diameter of the inhibition zone (DIZ) (Bacillus spizizenii [1]): inactive

CCCCCCCCC(=O)c1c(O)cc(CCCCCC(=O)O)oc1=O
diameter of the inhibition zone (DIZ) (Bacillus spizizenii [1]): Active

CCCCCCCCC(=O)c1c(O)cc(C)oc1=O
IC50 [2]: > 2000 µM
MIC (Serratia marcescens): 128 µg/mL (≈ 481 µM)
zone of inhibition at 30 µg/disc (Bacillus spizizenii [1]): 12 mm
MIC (Escherichia coli): 128 µg/mL (≈ 481 µM)
MIC (Staphylococcus aureus): 8 µg/mL (≈ 30 µM)
MIC (Pseudomonas aeruginosa): 128 µg/mL (≈ 481 µM)
MIC (Micrococcus luteus): 2 µg/mL (≈ 7.51 µM)
MIC (Candida albicans): 64 µg/mL (≈ 240 µM)
MIC (Enterococcus faecalis): 4 µg/mL (≈ 15 µM)
MIC (Bacillus spizizenii [3]): 8 µg/mL (≈ 30 µM)

C=CCCCc1cc(O)c(C(=O)CCCCCCC(=O)O)c(=O)o1
diameter of the inhibition zone (DIZ) (Bacillus spizizenii [1]): inactive

Cc1cc(O)c(C(=O)CCCCCCC(=O)Nc2c3sscc-3[nH]c2=O)c(=O)o1
zone of inhibition at 30 µg/disc (Bacillus spizizenii [1]): 11 mm

CCCC/C(C)=C/C=C(\C)C(=O)c1c(O)cc(C(C)CC/C=C/NC(=O)OC)oc1=O (racemic)
diameter of the inhibition zone (DIZ) (Bacillus spizizenii [1]): Active

CCCCCCCCC(=O)c1c(O)cc(CCCCCC(=O)Nc2c3sscc-3[nH]c2=O)oc1=O
zone of inhibition at 30 µg/disc (Bacillus spizizenii [1]): 9 mm

Cc1cc(O)c(C(=O)CCCCC(=O)Nc2c3sscc-3[nH]c2=O)c(=O)o1
IC50 [2]: > 2000 µM
MIC (Serratia marcescens): 128 µg/mL (≈ 313 µM)
zone of inhibition at 30 µg/disc (Bacillus spizizenii [1]): 14 mm
MIC (Escherichia coli): 128 µg/mL (≈ 313 µM)
MIC (Staphylococcus aureus): 64 µg/mL (≈ 157 µM)
MIC (Pseudomonas aeruginosa): 64 µg/mL (≈ 157 µM)
MIC (Micrococcus luteus): 8 µg/mL (≈ 19.6 µM)
MIC (Candida albicans): 128 µg/mL (≈ 313 µM)
MIC (Enterococcus faecalis): 16 µg/mL (≈ 39.2 µM)
MIC (Bacillus spizizenii [3]): 64 µg/mL (≈ 157 µM)

Cc1cc(O)c(C(=O)CCCCCCC(=O)NC2=C3SS(=O)(=O)C=C3NC2=O)c(=O)o1
diameter of the inhibition zone (DIZ) (Bacillus spizizenii [1]): inactive

— ChEMBL document CHEMBL2321743, “Novel hybrid-type antimicrobial agents targeting the switch region of bacterial RNA polymerase” (ACS Med Chem Lett, 2013)
